Each structure is given as a SMILES string. The source made the active and inactive calls. The rule behind the calls is not given here.

Assay [1] concerns Hepa-1c1c7. As to the kind of experiment: Induction of quinone reductase in mouse Hepa-1c1c7 cells at 40 uM after 24 hrs by MTT assay relative to control. The class given is cell-based. In short, it runs like this:
(§1)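 QR induction measured in murine Hepa 1c1c7 hepatoma cells. Test concentrations ranged 5−40 μM. Blank control was 0.1% DMSO, and β-NF at 2 μM served as the positive control. Induction is expressed as fold over the blank control.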
(Tetrazolium dyes change colour on reduction, which living cells bring about.)

The test system of assay [2] is Hepa-1c1c7. Description: Induction of quinone reductase in mouse Hepa-1c1c7 cells after 24 hrs by MTT assay. The assay is classed as cell-based. In short, it runs like this:
as §1

The test system of assay [3] is Candida albicans. Description: Antimicrobial activity against Candida albicans ATCC 10231 after 48 to 72 hrs by two-fold broth dilution assay. The class given is functional.
For assay [4], the system named is Trichophyton mentagrophytes. As to the kind of experiment: Antimicrobial activity against Trichophyton mentagrophytes IFO 40996 after 48 to 72 hrs by two-fold broth dilution assay. The class given is functional. (Broth dilution looks for growth in wells or tubes with falling amounts of substance.)
Assay [5] has as its system Trichophyton rubrum. Description: Antimicrobial activity against Trichophyton rubrum IFO 9185 after 48 to 72 hrs by two-fold broth dilution assay. The assay is classed as functional.
Assay [6] deals with Aspergillus fumigatus. As to the kind of experiment: Antimicrobial activity against Aspergillus fumigatus HIC 6094 after 48 to 72 hrs by two-fold broth dilution assay. The assay is classed as functional.
The subject of assay [7] is Staphylococcus aureus. As to the kind of experiment: Antimicrobial activity against Staphylococcus aureus ATCC 6538p after 24 hrs by two-fold broth dilution assay. The assay is classed as functional.
For assay [8], the system named is Micrococcus luteus. Description: Antimicrobial activity against Micrococcus luteus IFO 12708 after 24 hrs by two-fold broth dilution assay. The following applies: IFO 12708, 24 h. The class given is functional.
Assay [9] deals with Bacillus spizizenii. As to the kind of experiment: Antimicrobial activity against Bacillus subtilis ATCC 6633 after 24 hrs by two-fold broth dilution assay. The class given is functional. The following applies: ATCC 6633, 24 h.
In assay [10] the test system is Salmonella typhimurium. As to the kind of experiment: Antimicrobial activity against Salmonella typhimurium ATCC 14028 after 24 hrs by two-fold broth dilution assay. The class given is functional, Salmonella enterica subsp. enterica serovar Typhimurium. Particulars: Salmonella enterica, ATCC 14028, 24 h.
In assay [11] the test system is Proteus vulgaris. Description: Antimicrobial activity against Proteus vulgaris ATCC 3851 after 24 hrs by two-fold broth dilution assay. The following applies: ATCC 3851, 24 h. The assay is classed as functional.
For assay [12], the system named is Escherichia coli. As to the kind of experiment: Antimicrobial activity against Escherichia coli ATCC 35270 after 24 hrs by two-fold broth dilution assay. The assay is classed as functional. Particulars: ATCC 35270, 24 h.
The subject of assay [13] is K562. Description: Cytotoxicity against human K562 cells after 48 hrs by MTT assay. The following applies: K562, 48 h, read-out: LC50 (the source's name). The class given is functional. In short, it runs like this: (§2)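 Values reported as LC50 (μM), with doxorubicin as the positive control; the rest of the method follows the cited literature protocol.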
Assay [14] relates to A549. Description: Cytotoxicity against human A549 cells after 48 hrs by MTT assay. The following applies: A549, 48 h. The class given is functional. In outline:
as §2

Assay [15] concerns Hepa-1c1c7. As to the kind of experiment: Induction of quinone reductase in mouse Hepa-1c1c7 cells at 2 uM after 24 hrs by MTT assay relative to control. The assay is classed as cell-based.
The mark [16] stands for this setting: read-out: LC50 (the source's name).

For orientation: MIC means the lowest concentration that inhibits growth of the organism. Low readings indicate a more susceptible organism, high ones a less susceptible organism. Take `Cc1cc(=O)c2c(o1)O[C@@]1(C)[C@@H](CC[C@H]3C(C)(C)C(=O)CC[C@@]31C)C2`: in [1], the Ratio came out at 1.9. Also, in assay [2], the Activity result was “Dose-dependent effect”. In addition, the MIC in [3], in assay [4], in [5], in assay [6], in [7] and in assay [8] was above 100 µg/mL each time. In addition, the minimum inhibitory concentration (MIC) in [9], in assay [10], in [11] and in [12] was above 100 µg/mL throughout. The CC50 in assay [13] was determined as 50 µM; in [14] (setting [16]) it was 17 µM.

In the case of `COc1cccc2c1C(=O)c1c(O)c3c(c(O)c1C2=O)C[C@@](O)(C(=O)CO)C[C@@H]3O[C@H]1C[C@H](N)[C@H](O)[C@H](C)O1` [DOXORUBICIN], the results for the CC50 in assay [13] and in assay [14] (read-out: LD50 (the source's name)) were 0.99 µM and 1.2 µM, respectively.

`Cc1cc(=O)c2c(o1)O[C@@]1(C)[C@@H](CC[C@H]3C(C)(C)[C@@H](O)CC[C@@]31C)C2`: the result in assay [1] was inactive. The minimum inhibitory concentration (MIC) in [3], in [4], in assay [5], in assay [6], in assay [7] and in assay [8] was above 100 µg/mL in each case. The minimal inhibitory concentration (MIC) in assay [9], in assay [10], in assay [11] and in [12] was above 100 µg/mL in each case. Moreover, the CC50 in [13] worked out at 28 µM; in [14] (setting [16]), 15 µM.

`O=c1cc(-c2ccccc2)oc2ccc3ccccc3c12`: in [15], the outcome was Active.
